Data: ChEMBL document CHEMBL1141414, “Inhibitors of bacterial cystathionine beta-lyase: leads for new antimicrobial agents and probes of enzyme structure and function” (J Med Chem, 2007)
Values after ≈ are worked out from the molar mass of the structure shown.

How the values were obtained:
[1] = target: T1, Cystathionine beta-lyase MetC (Escherichia coli K-12, UniProt P06721); assay: Inhibition of Escherichia coli CBL
T1 sequence (P06721 whole entry): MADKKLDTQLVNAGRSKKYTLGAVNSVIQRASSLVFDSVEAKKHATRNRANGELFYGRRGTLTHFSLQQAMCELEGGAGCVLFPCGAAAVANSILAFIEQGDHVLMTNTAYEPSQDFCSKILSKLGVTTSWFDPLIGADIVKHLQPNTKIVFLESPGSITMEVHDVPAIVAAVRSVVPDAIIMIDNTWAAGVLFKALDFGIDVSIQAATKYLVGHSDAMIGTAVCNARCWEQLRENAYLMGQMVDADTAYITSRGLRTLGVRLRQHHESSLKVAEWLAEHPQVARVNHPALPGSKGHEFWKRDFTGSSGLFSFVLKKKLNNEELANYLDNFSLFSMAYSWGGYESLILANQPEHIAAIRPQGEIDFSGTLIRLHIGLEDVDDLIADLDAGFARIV
Summary of the method: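 Purified E. coli CBL (24 nM) in 50 mM TAPS pH 8.5 with 1 mM DTNB, preincubated 10 min at room temperature with inhibitor in DMSO (5% final). Reaction started with 100 µM cystathionine; homocysteine formation followed at 412 nm for 4 min, rate taken from 30-200 s slope. IC50 fitted as a four-parameter logistic from 12 concentrations, triplicate.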

Candida albicans = assay: Antifungal activity against Candida albicans ATCC 90028; format: functional
Escherichia coli [2] = assay: Antibacterial activity against Escherichia coli ATCC 25922 in presence of methionine; format: functional
Escherichia coli [3] = assay: Antibacterial activity against Escherichia coli ATCC 25922 in absence of methionine; format: functional

IC50 [1] [µM] | MIC (Candida albicans) [µg/mL] | MIC (Escherichia coli [2]) [µg/mL] | MIC (Escherichia coli [3]) [µg/mL] | SMILES
6.9 |  |  |  | NNS(=O)(=O)c1ccc(Cl)s1
200 | > 128 | > 128 | > 128 | Cc1ccc2nc(-c3ccc(NC(=O)c4ccc(Cl)cc4)cc3)sc2c1
9 |  |  |  | N#CC(C#N)=C1c2cc(S(=O)(=O)Oc3ccccc3)cc([N+](=O)[O-])c2-c2c1cc(S(=O)(=O)Oc1ccccc1)cc2[N+](=O)[O-]
2.7 | > 128 | > 128 | > 128 | O=C(CSc1nccc(-c2cccs2)n1)c1cc(-c2ccc(Cl)c(Cl)c2)no1
500 |  |  |  | NNC(=O)CNC(=O)Cc1cccc2ccccc12
560 | > 128 | > 128 | > 128 | NNC(=O)CNC(=O)c1cc2ccccc2cc1N
5.9 | > 128 | 128 | 128 (≈ 452 µM) | NNC(=O)CNC(=O)c1cc([N+](=O)[O-])cc([N+](=O)[O-])c1
2.2 | 128 (≈ 687 µM) | 64 | 32 (≈ 172 µM) | Cc1ccc(S(=O)(=O)NN)cc1
15 | > 128 | 128 | 128 (≈ 490 µM) | NNC(=O)CNC(=O)c1ccc(C(F)(F)F)cc1
0.53 | > 128 | 64 | 64 (≈ 128 µM) | O=C(OCc1ccccc1Br)c1cc([N+](=O)[O-])cc2c1-c1ccc([N+](=O)[O-])cc1/C2=N/O
25 | > 128 | 64 | 32 (≈ 134 µM) | NNC(=O)CNC(=O)c1ccc([N+](=O)[O-])cc1
34 | > 128 | 64 | 64 (≈ 263 µM) | CC(=O)NCc1ccc(S(=O)(=O)NN)cc1
82 | > 128 | 128 | 128 (≈ 573 µM) | NNC(=O)CNC(=O)c1cc(N)cc(N)c1
3.4 | > 128 | 32 | 32 (≈ 125 µM) | NNS(=O)(=O)c1ccc(-c2ccccn2)s1
1.8 |  |  |  | NNS(=O)(=O)c1ccc(Cl)c(Cl)c1
4.5 | 128 (≈ 537 µM) | 16 | 16 (≈ 67.2 µM) | NNC(=O)CNC(=O)c1ccccc1[N+](=O)[O-]
16 | > 128 | > 128 | > 128 | Cc1ccc2nc(-c3ccc(NC(=O)Nc4ccc(Cl)cc4)cc3)sc2c1
0.28 | 16 (≈ 56.1 µM) | 64 | 32 (≈ 112 µM) | Cc1ccccc1NC(=O)C(C(F)(F)F)C(F)(F)F
6 |  |  |  | NNS(=O)(=O)c1cccc2c(N)cccc12
0.079 | > 128 | > 128 | > 128 | NNC(=O)CNC(=O)c1ccccc1C(F)(F)F
0.65 | > 128 | > 128 | > 128 | COc1c(F)c(F)cc(C(=O)NCC(=O)NN)c1F
60 | > 128 | > 128 | > 128 | COc1cccc(OC)c1C(=O)NCC(=O)NN
37 | > 128 | > 128 | > 128 | NNC(=O)CNC(=O)c1cccc(C(F)(F)F)c1
